Consider three molecules from ChEMBL document CHEMBL1155315, “Towards to hENT1-nucleoside transporter selective imaging agents. Synthesis and in vitro evaluation of the radiolabeled SAENTA analogues” (Bioorg Med Chem Lett, 2009).

Structures are written as SMILES. pIC50, pKd, pKi: −log10 of the molar value.

Experiment [1] concerns the target T1, Equilibrative nucleoside transporter 1 (Homo sapiens, UniProt Q99808).
T1 sequence (Q99808 whole entry): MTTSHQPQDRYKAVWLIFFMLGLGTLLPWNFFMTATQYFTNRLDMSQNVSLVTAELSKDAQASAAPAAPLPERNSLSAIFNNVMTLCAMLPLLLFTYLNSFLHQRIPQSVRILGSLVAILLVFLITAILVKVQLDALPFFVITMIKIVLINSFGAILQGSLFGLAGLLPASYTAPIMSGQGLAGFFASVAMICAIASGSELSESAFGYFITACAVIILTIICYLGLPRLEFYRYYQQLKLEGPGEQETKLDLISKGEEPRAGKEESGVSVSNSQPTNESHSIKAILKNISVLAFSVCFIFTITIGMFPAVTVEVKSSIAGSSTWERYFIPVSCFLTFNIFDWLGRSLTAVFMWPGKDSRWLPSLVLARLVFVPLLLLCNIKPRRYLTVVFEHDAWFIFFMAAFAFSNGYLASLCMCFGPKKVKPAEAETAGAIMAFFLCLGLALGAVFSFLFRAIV
In words: Displacement of SAENTA-fluorescein from human ENT1 in HL60 cells by flow cytometry. In kind it is cell-based, HL-60. The procedure, abridged:
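HL60 cells were preincubated with the inhibitor, then exposed to 50 nM SAENTA-fluorescein and analysed by flow cytometry (example inhibitor levels 5, 25 and 50 nM). IC50 is the concentration inhibiting 50% of SAENTA-fluorescein binding, from nonlinear regression of inhibitor concentration–fluorescence curves. Ki = IC50/(1+[S]/KD), using the SAENTA-fluorescein concentration and KD.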

In experiment [2] the target is T1, Equilibrative nucleoside transporter 1. In words: (§1) Binding affinity to human ENT1 in panc1 cells by flow cytometry. In kind it is cell-based. The procedure, abridged: (§2)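 Apparent KD and Bmax of SAENTA-fluorescein on each cell line, from flow-cytometric binding over a range of SAENTA-fluorescein concentrations. Specific binding is total minus nonspecific fluorescence, with nonspecific fluorescence measured in the presence of 7.2 μM NBMPR. Saturation parameters come from curve fitting; Bmax is given as mean fluorescence units per 10^4 cells.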

In experiment [3] the target is T2, Equilibrative nucleoside transporter 1 (Homo sapiens) (UniProt Q99808).
T2 sequence (whole entry): T1 sequence (Q99808 whole entry)
Described as §1. In kind it is cell-based. The procedure, abridged:
as §2

Experiment [4] concerns the target T1, Equilibrative nucleoside transporter 1. In words: (§3) Binding affinity to human ENT1 in MIA-PaCa2 cells by flow cytometry. In kind it is cell-based. The method, boiled down: as §2
The target in experiment [5] is T2, Equilibrative nucleoside transporter 1 (Homo sapiens). The description is as §3. In kind it is cell-based. The method, boiled down: as §2
Experiment [6] has as its target T1, Equilibrative nucleoside transporter 1. As to the kind of experiment: (§4) Binding affinity to human ENT1 in BX-PC3 cells by flow cytometry. In kind it is cell-based, BXPC-3. The procedure, abridged: as §2
Experiment [7] has as its target T2, Equilibrative nucleoside transporter 1 (Homo sapiens). The experiment is described as §4. In kind it is cell-based. The note with it: BXPC-3. The method, boiled down: as §2
Experiment [8] addresses T1, Equilibrative nucleoside transporter 1. As to the kind of experiment: (§5) Binding affinity to human ENT1 in HL60 cells by flow cytometry. In kind it is cell-based, HL-60. The method, boiled down:
as §2

Experiment [9] has as its target T2, Equilibrative nucleoside transporter 1 (Homo sapiens). Described as §5. Particulars: HL-60. In kind it is cell-based. The method, boiled down:
as §2

Experiment [10] deals with T1, Equilibrative nucleoside transporter 1. As to the kind of experiment: (§6) Binding affinity to human ENT1 in Capan1 cells by flow cytometry. In kind it is cell-based, CAPAN-1. The procedure, abridged:
as §2

The target in experiment [11] is T2, Equilibrative nucleoside transporter 1 (Homo sapiens). The experiment is described as §6. In kind it is cell-based. Particulars: CAPAN-1. The method, boiled down:
as §2

Experiment [12] has as its target T1, Equilibrative nucleoside transporter 1. In words: (§7) Binding affinity to human ENT1 in SK-PC1 cells by flow cytometry. In kind it is cell-based. The method, boiled down:
as §2

The target of experiment [13] is T2, Equilibrative nucleoside transporter 1 (Homo sapiens). Described as §7. In kind it is cell-based. The method, boiled down: as §2

In experiment [1], `O=C(CCCCCNC(=O)c1cccc(I)c1)NCCSC[C@H]1O[C@@H](n2cnc3c(NCc4ccc([N+](=O)[O-])cc4)ncnc32)[C@H](O)[C@@H]1O` gave a negative logarithm of the IC50 (pIC50) of 8.85 and a pKi of 10.74.
In experiment [1], `O=C(CCCCCNC(=O)c1ccc(F)cc1)NCCSC[C@H]1O[C@@H](n2cnc3c(NCc4ccc([N+](=O)[O-])cc4)ncnc32)[C@H](O)[C@@H]1O` had a pIC50 of 8.29 and a negative logarithm of the Ki (pKi) of 10.19.
For the molecule `O=C(CCCCCNC(=O)c1ccc2c(c1)C(=O)OC21c2ccc(O)cc2Oc2cc(O)ccc21)NCCSC[C@H]1O[C@@H](n2cnc3c(NCc4ccc([N+](=O)[O-])cc4)ncnc32)[C@H](O)[C@@H]1O`, the pKd is 8.42 in experiment [2]; 9.04 in experiment [4]; 9.44 in [6]; 9.59 in experiment [8]; 9.49 in experiment [10]; 9.40 in experiment [12]. Besides, the Bmax stood at 49.8 MFU in [3]; 30.7 MFU in experiment [5]; 6.7 MFU in experiment [7]; 21.1 MFU in [9]; 9.5 MFU in experiment [11]; 2.6 MFU in experiment [13].
